ChEMBL document CHEMBL1146549, “Five new cassane diterpenes from Myrospermum frutescens with activity against Trypanosoma cruzi” (J Nat Prod, 2003)

Experiments:
[1] = Ratio of IC50 for HFF to IC50 for Trypanosoma cruzi Tulahuen clone C4 trypomastigotes
HFF = assay: Cytotoxicity against HFF after 3 days by MTT assay; type: cell-based; conditions: Homo sapiens, 72 h
Summary of the method: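 Primary human foreskin fibroblasts adhered to 96-well plates, exposed to compounds, and viability assessed by MTT reduction after 3 days at 37 °C in CO2. IC50 derived as in the intracellular assay.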

Trypanosoma cruzi [2] = assay: Antitrypanosomal activity against Trypanosoma cruzi epimastigotes after 3 days; type: functional, organism-based; conditions: 72 h
Summary of the method: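 Recombinant epimastigotes grown in LIT medium with 10% calf serum at 28 °C, seeded at 1 × 10^5/mL with test compounds. After 3 days, CPRG and Nonidet P-40 added as in the intracellular assay, OD 570 nm. Amphotericin B as positive control. IC50 derived as in the intracellular assay.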

Trypanosoma cruzi [3] = assay: Antitrypanosomal activity against Trypanosoma cruzi Tulahuen clone C4 trypomastigotes in HFF after 7 days by beta-galactosidase reporter gene assay; type: functional, organism-based; conditions: 168 h
Summary of the method: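 HFF seeded at 1 × 10^3/well in RPMI-1640 without phenol red plus 10% fetal calf serum, overnight. βGal-expressing trypomastigotes added at 1 × 10^3/well, overnight, then serial dilutions (final 50, 10, 2 µg/mL). DMSO ≤0.1% final; vehicle control. Read at 7 days post-infection: CPRG 100 µM, Nonidet P-40 0.1% final, 4-6 h at 37 °C, OD 570 nm. Duplicates, ≥3 experiments, SD.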

[4] = Ratio of IC50 for HFF to IC50 for Trypanosoma cruzi epimastigotes

Row | Structure (SMILES) | IC50 (Trypanosoma cruzi [2]) [µM] | IC50 (Trypanosoma cruzi [3]) [µM] | Ratio IC50 [1] | IC50 (HFF) [µM] | Ratio IC50 [4]
1 | C=CC1=C(C)[C@@H]2CC[C@H]3[C@](C)(CO)CCC[C@]3(C)[C@H]2CC1 | 48.6 | 17.4 | 9 | 149 | –
2 | C=CC1=C(C)[C@@H]2CC(=O)[C@H]3[C@](C)(CO)CCC[C@]3(C)[C@H]2CC1 | 36 | – | – | – | –
3 | CC1CS(=O)(=O)CCN1/N=C/c1ccc([N+](=O)[O-])o1 (stereo not given) [NIFURTIMOX] | – | 11 | – | – | –
4 | C[C@@H]1[C@H](O)[C@@H](C)/C=C/C=C/C=C/C=C/C=C/C=C/C=C/[C@H](O[C@@H]2O[C@H](C)[C@@H](O)[C@H](N)[C@@H]2O)C[C@@H]2O[C@](O)(C[C@@H](O)C[C@@H](O)[C@H](O)CC[C@@H](O)C[C@@H](O)CC(=O)O[C@H]1C)C[C@H](O)[C@H]2C(=O)O [AMPHOTERICIN B] | 1 | – | – | – | –

More lines, main results first:

Row | IC50 (Trypanosoma cruzi [2]) [µM] | IC50 (Trypanosoma cruzi [3]) [µM] | Structure (SMILES) | Ratio IC50 [1] | IC50 (HFF) [µM] | Ratio IC50 [4]
5 | 59 | – | C=CC1=C(C)[C@@H]2C[C@@H](OC(C)=O)[C@H]3[C@](C)(COC(C)=O)CCC[C@]3(C)[C@H]2CC1 | – | – | –
6 | 104 | – | C=CC1=C(C)[C@@H]2CC[C@H]3[C@@](COC(C)=O)(C(=O)O)CCC[C@]3(C)[C@H]2CC1 | – | – | –
7 | 16.5 | 35.8 | C=C[C@@]1(O)CC[C@H]2[C@@H](C[C@@H](O)[C@H]3[C@](C)(COC(C)=O)CCC[C@]23C)C1=C | – | 124 | –
8 | 11.5 | 25.9 | C=CC1=C(C)[C@@H]2C[C@@H](O)[C@H]3[C@](C)(COC(C)=O)CCC[C@]3(C)[C@H]2CC1 | – | 118 | 10
9 | 56 | 16.6 | C=CC1=C(C)[C@@H]2C[C@@H](O)[C@H]3[C@](C)(CO)CCC[C@]3(C)[C@H]2CC1 | 9 | 148 | –
